According to ChEMBL document CHEMBL3243954 (J Med Chem, 1979):

How the values were obtained:
[1] = Drug metabolism in mouse liver microsomes assessed as rate of esterase-mediated compound hydrolysis measured per mg of protein by pH stat based titrimetric analysis; format: ADME
Mus musculus [2] = species on record: Mus musculus; test: Ratio of ED50 for muscle relaxant activity in mouse to ED50 for antimetrazol activity in mouse measured after 30 mins
Mus musculus [3] = test: Antimetrazol activity in iv dosed mouse assessed as inhibition of metrazol-induced tonic-extensor seizures administered 30 mins prior to metrazol challenge; format: functional
How it was run: (§1)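 Mice dosed iv with the ester in aqueous solution containing under 10% chremofor. Metrazol 125 mg/kg sc was given 30 or 60 min after the ester. ED50 is the dose preventing tonic-extensor seizures in 50% of mice, derived by probit analysis.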

Mus musculus [4] = test: Muscle relaxant activity in iv dosed mouse after 60 mins by rotarod test; format: ADME, organism-based; conditions: in vivo, 1 h
Mus musculus [5] = test: Muscle relaxant activity in iv dosed mouse after 30 mins by rotarod test; format: ADME, organism-based; conditions: in vivo, 0.5 h
Mus musculus [6] = test: Antimetrazol activity in iv dosed mouse assessed as inhibition of metrazol-induced tonic-extensor seizures administered 60 mins prior to metrazol challenge; format: functional; how it was run: as §1
Mus musculus [7] = species on record: Mus musculus; test: Ratio of ED50 for muscle relaxant activity in mouse to ED50 for antimetrazol activity in mouse measured after 60 mins
[8] = (§2) Drug metabolism in mouse liver microsomes assessed as rate of esterase-mediated compound hydrolysis by pH stat based titrimetric analysis; format: ADME; conditions: microsomes
Brain [9] = test: Drug uptake albino mouse brain at 5 mg equivalent of oxazepam/kg, iv after 40 mins measured per gm of tissue by thin-layer chromatography; format: ADME, organism-based; conditions: in vivo
Brain [10] = test: Drug uptake albino mouse brain at 5 mg equivalent of oxazepam/kg, iv after 120 mins measured per gm of tissue by thin-layer chromatography; format: ADME, organism-based; conditions: in vivo, 2 h
Brain [11] = test: Drug uptake albino mouse brain at 5 mg equivalent of oxazepam/kg, iv after 3 mins measured per gm of tissue by thin-layer chromatography; format: ADME, organism-based; conditions: in vivo, 0.05 h
Brain [12] = test: Drug uptake albino mouse brain at 5 mg equivalent of oxazepam/kg, iv after 60 mins measured per gm of tissue by thin-layer chromatography; format: ADME, organism-based; conditions: in vivo, 1 h
Brain [13] = test: Drug uptake albino mouse brain at 5 mg equivalent of oxazepam/kg, iv after 240 mins measured per gm of tissue by thin-layer chromatography; format: ADME, organism-based; conditions: in vivo, 4 h
Brain [14] = test: Drug uptake albino mouse brain at 5 mg equivalent of oxazepam/kg, iv after 20 mins measured per gm of tissue by thin-layer chromatography; format: ADME, organism-based; conditions: in vivo
[15] = Retardation factor, Rm of the compound by thin-layer chromatography; format: physicochemical
Brain [16] = test: Drug uptake albino mouse brain at 5 mg equivalent of oxazepam/kg, iv after 10 mins measured per gm of tissue by thin-layer chromatography; format: ADME, organism-based; conditions: in vivo
Brain [17] = test: Drug uptake albino mouse brain at 10 mg equivalent of oxazepam/kg, iv after 240 mins measured per gm of tissue by thin-layer chromatography; format: ADME, organism-based; conditions: in vivo, 4 h
Brain [18] = test: Drug uptake albino mouse brain at 10 mg equivalent of oxazepam/kg, iv after 10 mins measured per gm of tissue by thin-layer chromatography; format: ADME, organism-based; conditions: in vivo
Brain [19] = test: Drug uptake albino mouse brain at 10 mg equivalent of oxazepam/kg, iv after 5 mins measured per gm of tissue by thin-layer chromatography; format: ADME, organism-based; conditions: in vivo
Brain [20] = test: Drug uptake albino mouse brain at 10 mg equivalent of oxazepam/kg, iv after 3 mins measured per gm of tissue by thin-layer chromatography; format: ADME, organism-based; conditions: in vivo, 0.05 h
Brain [21] = test: Drug uptake albino mouse brain at 10 mg equivalent of oxazepam/kg, iv after 120 mins measured per gm of tissue by thin-layer chromatography; format: ADME, organism-based; conditions: in vivo, 2 h
Brain [22] = test: Drug uptake albino mouse brain at 10 mg equivalent of oxazepam/kg, iv after 20 mins measured per gm of tissue by thin-layer chromatography; format: ADME, organism-based; conditions: in vivo
Brain [23] = test: Drug uptake albino mouse brain at 10 mg equivalent of oxazepam/kg, iv after 60 mins measured per gm of tissue by thin-layer chromatography; format: ADME, organism-based; conditions: in vivo, 1 h
Brain [24] = test: Drug uptake albino mouse brain at 10 mg equivalent of oxazepam/kg, iv after 1 min measured per gm of tissue by thin-layer chromatography; format: ADME, organism-based; conditions: in vivo
Brain [25] = test: Drug uptake albino mouse brain at 10 mg equivalent of oxazepam/kg, iv after 30 mins measured per gm of tissue by thin-layer chromatography; format: ADME, organism-based; conditions: in vivo, 0.5 h
esterase = test: as §2; format: ADME; conditions: liver microsomes
Brain [26] = test: Drug uptake albino mouse brain at 5 mg equivalent of oxazepam/kg, iv after 5 mins measured per gm of tissue by thin-layer chromatography; format: ADME, organism-based; conditions: in vivo
[27] = Mus musculus, iv, read-out: ED50

| Structure (SMILES) | Vmax [1] | Ratio ED50 (Mus musculus [2]) | ED50 (Mus musculus [3]; [27]) | ED50 (Mus musculus [4]) | ED50 (Mus musculus [5]) | ED50 (Mus musculus [6]; [27]) | Ratio ED50 (Mus musculus [7]) | further results |
| --- | --- | --- | --- | --- | --- | --- | --- | --- |
| CCC(=O)OC1N=C(c2ccccc2)c2cc(Cl)ccc2NC1=O (stereo not drawn) | 139 nmol/min | 34.2 | 0.13 mg/kg | 4.4 mg/kg | 4.45 mg/kg | 0.32 mg/kg | 13.8 |  |
| COC(=O)CCC(=O)OC1N=C(c2ccccc2)c2cc(Cl)ccc2NC1=O (stereo not drawn) | 125 nmol/min |  |  |  |  |  |  |  |
| CC(Cc1ccccc1)C(=O)OC1N=C(c2ccccc2)c2cc(Cl)ccc2NC1=O (stereo in doubt; 11) | 7.3 nmol/min | 6.8 |  | 3.83 mg/kg | 2.67 mg/kg |  | 4.7 | ED50 (Mus musculus [3]): 0.39 mg/kg; Km [8]: 25 µM; ED50 (Mus musculus [6]): 0.82 mg/kg |
| CC(Cc1ccccc1)C(=O)OC1N=C(c2ccccc2)c2cc(Cl)ccc2N[14C]1=O (racemic) |  |  |  |  |  |  |  | Drug uptake (Brain [9]): 10 nmol; Drug uptake (Brain [10]): 14.2 nmol; Drug uptake (Brain [11]): 1.3 nmol; Drug uptake (Brain [12]): 13 nmol; Drug uptake (Brain [13]): 5.5 nmol; Drug uptake (Brain [14]): 5.4 nmol; Rm [15]: 0.64; Drug uptake (Brain [16]): 4.7 nmol |
| O=C1Nc2ccc(Cl)cc2C(c2ccccc2)=NC1O (stereo not drawn) [OXAZEPAM] |  |  | 0.18 mg/kg |  |  | 0.39 mg/kg |  |  |
| CC(=O)OC1N=C(c2ccccc2)c2cc(Cl)ccc2N[14C]1=O (stereo not drawn) |  |  |  |  |  |  |  | Drug uptake (Brain [17]): 11 nmol; Drug uptake (Brain [18]): 59.5 nmol; Drug uptake (Brain [19]): 47.5 nmol; Drug uptake (Brain [20]): 39.4 nmol; Drug uptake (Brain [21]): 33 nmol; Drug uptake (Brain [22]): 49.2 nmol; Drug uptake (Brain [23]): 46.6 nmol; Drug uptake (Brain [24]): 29.9 nmol; Drug uptake (Brain [25]): 40.3 nmol; Rm [15]: -0.15 |
| O=C(CCCc1ccccc1)OC1N=C(c2ccccc2)c2cc(Cl)ccc2NC1=O (stereo not drawn) | 1.5 nmol/min |  |  |  |  |  |  | Km (esterase): 9.5 µM |
| O=C(Cc1ccccc1)OC1N=C(c2ccccc2)c2cc(Cl)ccc2NC1=O (stereo not drawn) | 12.2 nmol/min |  |  |  |  |  |  | Km (esterase): 22.7 µM |
| CC(Cc1ccccc1)C(=O)OC1N=C(c2ccccc2)c2cc(Cl)ccc2N[14C]1=O (single isomer, unassigned; (-)) |  |  |  |  |  |  |  | Drug uptake (Brain [9]): 11.8 nmol; Drug uptake (Brain [10]): 13.7 nmol; Drug uptake (Brain [11]): 0.8 nmol; Drug uptake (Brain [12]): 14.8 nmol; Drug uptake (Brain [13]): 12.2 nmol; Drug uptake (Brain [26]): 1.6 nmol; Drug uptake (Brain [14]): 6.7 nmol; Drug uptake (Brain [16]): 4.6 nmol |
| CC(C)C(=O)OC1N=C(c2ccccc2)c2cc(Cl)ccc2NC1=O (stereo not drawn) | 131 nmol/min | 4.8 | 0.51 mg/kg | 2.67 mg/kg | 2.45 mg/kg | 0.33 mg/kg | 8.1 |  |
| CC(=O)OC1N=C(c2ccccc2)c2cc(Cl)ccc2NC1=O (stereo not drawn) | 323 nmol/min | 2.6 | 0.38 mg/kg | 1.2 mg/kg | 0.97 mg/kg | 0.33 mg/kg | 3.6 |  |
| CC(Cc1ccccc1)C(=O)OC1N=C(c2ccccc2)c2cc(Cl)ccc2N[14C]1=O (stereo in doubt; [14C]-11) |  |  |  |  |  |  |  | Drug uptake (Brain [9]): 10.8 nmol; Drug uptake (Brain [10]): 11.7 nmol; Drug uptake (Brain [11]): 2.1 nmol; Drug uptake (Brain [12]): 12.8 nmol; Drug uptake (Brain [13]): 7.2 nmol; Drug uptake (Brain [26]): 2.6 nmol; Drug uptake (Brain [14]): 7.7 nmol; Drug uptake (Brain [16]): 5.6 nmol |
| O=C(CCc1ccccc1)OC1N=C(c2ccccc2)c2cc(Cl)ccc2NC1=O (stereo not drawn) | 7.9 nmol/min | 5.8 | 0.44 mg/kg | 3.56 mg/kg | 2.57 mg/kg | 0.31 mg/kg | 11.5 | Km (esterase): 9.7 µM |
| CC(Cc1ccccc1)C(=O)OC1N=C(c2ccccc2)c2cc(Cl)ccc2NC1=O (racemic) | 2.4 nmol/min | 7.4 |  | 4.01 mg/kg | 3.75 mg/kg | 0.66 mg/kg | 6.1 | ED50 (Mus musculus [3]): 0.51 mg/kg; Km [8]: 8.3 µM |
| CCC(CC)C(=O)OC1N=C(c2ccccc2)c2cc(Cl)ccc2NC1=O (stereo not drawn) | 1.4 nmol/min | 10 | 0.28 mg/kg | 3.42 mg/kg | 2.8 mg/kg | 0.33 mg/kg | 10.4 |  |
| CCCC(=O)OC1N=C(c2ccccc2)c2cc(Cl)ccc2NC1=O (stereo not drawn) | 88 nmol/min | 9.1 | 0.29 mg/kg | 3.28 mg/kg | 2.64 mg/kg | 0.32 mg/kg | 10.3 |  |
| CC(Cc1ccccc1)C(=O)OC1N=C(c2ccccc2)c2cc(Cl)ccc2NC1=O (single isomer, unassigned; (-)) | 2.6 nmol/min | 3.5 |  | 2.2 mg/kg | 2.86 mg/kg |  | 2.4 | ED50 (Mus musculus [3]): 0.81 mg/kg; Km [8]: 8.7 µM; ED50 (Mus musculus [6]): 0.92 mg/kg |
